Source: ChEMBL document CHEMBL1212874, “Natural and semisynthetic azaphilones as a new scaffold for Hsp90 inhibitors” (Bioorg Med Chem, 2010)
The source made the active and inactive calls. The calls are words filed in the database; no cut-off is given here.

Columns and labels:
Heat shock protein HSP90 [1] = target: T1, Heat shock protein HSP90 (Homo sapiens, UniProt P07900+P08238); assay: Inhibition of HSP90 in human A431 cells assessed as down-regulation of EGFR protein at IC80 concentration after 24 hrs by immunoblotting; format: cell-based; details: A-431
Outline: (§1)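 Cells seeded at 100,000 cells/mL, treated 24 h later for 24 h at the equitoxic IC80 concentration given per compound and cell line. Whole-cell extracts (40 µg) run on SDS-PAGE and immunoblotted. Actin was the loading control, and tubulin the loading control for EGFR.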

Heat shock protein HSP90 [2] = target: T1, Heat shock protein HSP90; assay: Inhibition of HSP90 in human A431 cells assessed as down-regulation of survivin protein after 24 hrs by immunoblotting; format: cell-based; details: a-431; outline: as §1
Heat shock protein HSP90 [3] = target: T1, Heat shock protein HSP90; assay: Inhibition of HSP90 in human JR8 cells assessed as down-regulation of Akt protein at IC80 concentration after 24 hrs by immunoblotting; format: cell-based; outline: as §1
IGROV-1 [4] = assay: Antiproliferative activity against human IGROV1 cells after 72 hrs; format: functional, cell-based; details: IGROV-1, 72 h
Heat shock protein HSP90 [5] = target: T1, Heat shock protein HSP90; assay: Inhibition of HSP90 in human JR8 cells assessed as down-regulation of Cdk4 protein at IC80 concentration after 24 hrs by immunoblotting; format: cell-based; outline: as §1
Heat shock protein HSP90 [6] = target: T1, Heat shock protein HSP90; assay: Inhibition of HSP90 in human IGROV1 cells assessed as down-regulation of Akt protein at IC80 concentration after 24 hrs by immunoblotting; format: cell-based; details: IGROV-1; outline: as §1
[7] = Binding affinity to HSP90 after 4 hrs by fluorescence polarization assay
Heat shock protein HSP90 [8] = target: T1, Heat shock protein HSP90; assay: Inhibition of HSP90 in human A431 cells assessed as down-regulation of EGFR protein after 24 hrs by immunoblotting; format: cell-based; details: a-431; outline: as §1
Heat shock protein HSP90 [9] = target: T1, Heat shock protein HSP90; assay: Inhibition of HSP90 in human A431 cells assessed as down-regulation of Cdk4 protein after 24 hrs by immunoblotting; format: cell-based; details: a-431; outline: as §1
A-431 = assay: Antiproliferative activity against human A431 cells after 72 hrs; format: functional, cell-based; details: A-431, 72 h
[10] = Inhibition of yeast full-length recombinant HSP90 ATPase activity expressed in Escherichia coli strain BL21(DE3) assessed as inorganic phosphate release after 3 hrs; parameters: species or system Saccharomyces cerevisiae
Heat shock protein HSP90 [11] = target: T1, Heat shock protein HSP90; assay: Inhibition of HSP90 in human A431 cells assessed as down-regulation of Akt protein after 24 hrs by immunoblotting; format: cell-based; details: a-431; outline: as §1
Heat shock protein HSP90 [12] = target: T1, Heat shock protein HSP90; assay: Inhibition of HSP90 in human JR8 cells assessed as down-regulation of EGFR protein at IC80 concentration after 24 hrs by immunoblotting; format: cell-based; outline: as §1
[13] = Antiproliferative activity against human JR8 cells after 72 hrs; format: functional, cell-based; details: JR8, 72 h
Heat shock protein HSP90 [14] = target: T1, Heat shock protein HSP90; assay: Inhibition of HSP90 in human JR8 cells assessed as down-regulation of survivin protein at IC80 concentration after 24 hrs by immunoblotting; format: cell-based; outline: as §1
Heat shock protein HSP90 [15] = target: T1, Heat shock protein HSP90; assay: Inhibition of HSP90 in human A431 cells assessed as reduction of Raf-1/Hsp90 precipitation at IC80 concentration after 4 hrs by co-immunoprecipitation analysis; format: cell-based; details: A-431
Heat shock protein HSP90 [16] = target: T1, Heat shock protein HSP90; assay: Inhibition of HSP90 in human IGROV1 cells assessed as down-regulation of Raf-1 protein at IC80 concentration after 24 hrs by immunoblotting; format: cell-based; details: IGROV-1; outline: as §1
[17] = Antiproliferative activity against human STO cells after 72 hrs; format: functional, cell-based
Outline: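 Cells seeded 24 h before, then exposed to compound for 72 h (about three doublings in controls), in medium with 10% heat-inactivated FBS at 37 °C. Compound dissolved fresh in DMSO and diluted in medium. Adherent cells trypsinized and counted electronically. IC50 is the concentration giving 50% growth inhibition, read from dose–response curves.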

Heat shock protein HSP90 [18] = target: T1, Heat shock protein HSP90; assay: Inhibition of HSP90 in human JR8 cells assessed as down-regulation of Raf-1 protein at IC80 concentration after 24 hrs by immunoblotting; format: cell-based; outline: as §1
NCI-H460 = assay: Antiproliferative activity against human NCI-H460 cells after 72 hrs; format: functional, cell-based; details: NCI-H460, 72 h
IGROV-1 [19] = assay: Antitumor activity against human IGROV1 cells xenografted in athymic Swiss nude mouse assessed as increase of mouse survival at 25 mg/kg, ip administered qd for 4 days/week for 2 weeks; format: functional, organism-based; parameters: dose 25 mg/kg
Outline: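 Female athymic Swiss nude mice, 8–10 weeks old. IGROV-1 ovarian carcinoma was serially passaged ip as ascites, and 2.5 × 10^6 cells in 0.2 mL saline were injected ip. Dosing ip at 25 mg/kg daily, 4 days/week for 2 weeks, began the day after implant. End point was median survival time, reported as T/C% (treated/control MST × 100).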

Heat shock protein HSP90 [20] = target: T1, Heat shock protein HSP90; assay: Inhibition of HSP90 in human A431 cells assessed as down-regulation of Akt protein at IC80 concentration after 24 hrs by immunoblotting; format: cell-based; details: A-431; outline: as §1
Heat shock protein HSP90 [21] = target: T1, Heat shock protein HSP90; assay: Inhibition of HSP90 in human A431 cells assessed as reduction of Hsp70/Hsp90 precipitation at 11 uM after 4 hrs by co-immunoprecipitation analysis; details: A-431
Heat shock protein HSP90 [22] = target: T1, Heat shock protein HSP90; assay: Inhibition of HSP90 in human A431 cells assessed as reduction of Raf-1/Hsp90 precipitation at 11 uM after 4 hrs by co-immunoprecipitation analysis; details: A-431
Heat shock protein HSP90 [23] = target: T1, Heat shock protein HSP90; assay: Inhibition of HSP90 in human A431 cells assessed as reduction of Hsp70/Hsp90 precipitation at IC80 concentration after 4 hrs by co-immunoprecipitation analysis; format: cell-based; details: A-431
Heat shock protein HSP90 [24] = target: T1, Heat shock protein HSP90; assay: Inhibition of HSP90 in human A431 cells expressing p53 mutant assessed as down-regulation of p53 protein at IC80 concentration after 24 hrs by immunoblotting; format: cell-based; details: A-431; outline: as §1
IGROV-1 [25] = assay: Induction of apoptosis in human IGROV1 cells assessed as PARP1 cleavage at 11 uM after 48 hrs by Western blotting; format: functional, cell-based
Outline: (§2)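 IGROV-1 cells treated with 11 µM compound for 24 or 48 h. Cells rinsed with ice-cold PBS containing 0.1 mM orthovanadate and lysed in hot sample buffer. 40 µg of total extract run on SDS-PAGE and blotted onto nitrocellulose. Probed for cleaved caspase-3 and PARP-1.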

Heat shock protein HSP90 [26] = target: T1, Heat shock protein HSP90; assay: Inhibition of HSP90 in human IGROV1 cells assessed as down-regulation of Cdk4 protein at IC80 concentration after 24 hrs by immunoblotting; format: cell-based; details: IGROV-1; outline: as §1
Heat shock protein HSP90 [27] = target: T1, Heat shock protein HSP90; assay: Inhibition of HSP90 in human IGROV1 cells assessed as down-regulation of survivin protein at IC80 concentration after 24 hrs by immunoblotting; format: cell-based; details: IGROV-1; outline: as §1
Heat shock protein HSP90 [28] = target: T1, Heat shock protein HSP90; assay: Inhibition of HSP90 in human A431 cells assessed as up-regulation of HSP70 protein at IC80 concentration after 24 hrs by immunoblotting; format: cell-based; details: A-431; outline: as §1
Heat shock protein HSP90 [29] = target: T1, Heat shock protein HSP90; assay: Inhibition of HSP90 in human A431 cells assessed as down-regulation of Raf-1 protein at IC80 concentration after 24 hrs by immunoblotting; format: cell-based; details: A-431; outline: as §1
Heat shock protein HSP90 [30] = target: T1, Heat shock protein HSP90; assay: Inhibition of HSP90 in human A431 cells assessed as down-regulation of Cdk4 protein at IC80 concentration after 24 hrs by immunoblotting; format: cell-based; details: A-431; outline: as §1
[31] = Binding affinity to HSP90 by surface plasmon resonance analysis
IGROV-1 [32] = assay: Induction of apoptosis in human IGROV1 cells assessed as activation of caspase 3 at 11 uM after 48 hrs by Western blotting; format: functional, cell-based; outline: as §2
Heat shock protein HSP90 [33] = target: T1, Heat shock protein HSP90; assay: Inhibition of HSP90 in human A431 cells assessed as down-regulation of survivin protein at IC80 concentration after 24 hrs by immunoblotting; format: cell-based; details: A-431; outline: as §1

SMILES | inhibition (Heat shock protein HSP90 [1]) | EC50 (Heat shock protein HSP90 [2]) [µM] | inhibition (Heat shock protein HSP90 [3]) | IC50 (IGROV-1 [4]) [µM] | inhibition (Heat shock protein HSP90 [5]) | inhibition (Heat shock protein HSP90 [6]) | IC50 [7] [µM] | EC50 (Heat shock protein HSP90 [8]) [µM] | EC50 (Heat shock protein HSP90 [9]) [µM] | IC50 (A-431) [µM] | IC80 (A-431) [µM] | IC50 [10] [µM] | EC50 (Heat shock protein HSP90 [11]) [µM] | inhibition (Heat shock protein HSP90 [12]) | IC50 [13] [µM] | inhibition (Heat shock protein HSP90 [14]) | inhibition (Heat shock protein HSP90 [15]) | inhibition (Heat shock protein HSP90 [16]) | Raf-1 protein down-regulation (Heat shock protein HSP90 [18]) | IC50 (NCI-H460) [µM] | also measured
CCC(C)/C=C/C=C/C=C/C(=O)/C=C(\O)C1=C2C=C(CC(O)CO)/C(=C/NCc3ccccc3)C(=O)[C@]2(C)OC1=O (some centres undefined) | Active | 2.32 | Active | 0.2 | Active | Active | 27.7 | 3.57 | 4.93 | 0.3 | 2.7 | 5.75 | 8.93 | Active | 4.8 | Active | Active | Active | Active | 4.3 | IC80 (IGROV-1 [4]): 2.3 µM; IC80 [13]: 10.7 µM; IC50 [17]: 3.57 µM; IC80 [17]: 11.6 µM
CCC(C)/C=C/C=C/C=C/C(=O)/C=C(\O)C1=C2C=C3CC(CO)OC=C3C(=O)[C@]2(C)OC1=O (some centres undefined) [BULGARIALACTONE B] | Active | 11 | Active | 4.65 | Active | Active | 61.7 | 11 | 8.49 | 5.53 | 11 | 9.87 | 16.8 | Active | 6.42 | Active | Active | Active | Active | 50 | Activity (IGROV-1 [19]): Active; inhibition (Heat shock protein HSP90 [20]): Active; inhibition (Heat shock protein HSP90 [21]): Active; inhibition (Heat shock protein HSP90 [22]): Active; inhibition (Heat shock protein HSP90 [23]): Active; inhibition (Heat shock protein HSP90 [24]): Active; inhibition (IGROV-1 [25]): Active; inhibition (Heat shock protein HSP90 [26]): Active; inhibition (Heat shock protein HSP90 [27]): Active; inhibition (Heat shock protein HSP90 [28]): inactive; inhibition (Heat shock protein HSP90 [29]): Active; inhibition (Heat shock protein HSP90 [30]): Active; Kd [31]: 0.0013 µM; inhibition (IGROV-1 [32]): Active; inhibition (Heat shock protein HSP90 [33]): Active
